# The list is not random: actives were taken first. Their share in the collection is about 1.5%.
# S100A4 MyoIIA – S100A4-myosin IIA interaction inhibition | P26447 | S100A4/TAMRA-MyoIIA peptide fluorescence polarization | inhibition, % at 10.7 µM | actives 0.14% (n = 360,000);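 active = mean inhibition of at least 70% across replicates, with every replicate also reaching that level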
# Target sequence (P26447 whole entry, looked up): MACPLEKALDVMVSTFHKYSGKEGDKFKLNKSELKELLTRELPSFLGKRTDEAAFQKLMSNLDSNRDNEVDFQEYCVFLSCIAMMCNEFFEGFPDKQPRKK
#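 Material: S100A4 monomer protein | Medium: HEPES pH 7.2 with CaCl2, KCl, NaCl, DTT, Triton | Reagent: Labelled myosin peptide probe, 5 nM | Doses: One dose per compound | Times: 5 min incubation before reading | Benchmarks: Neutral control DMSO, positive control TFP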
# PKA-R2B activ – activators of human PKA-R2B complex. actives 0.079% (n = 340,000). activation, % at 11.4 µM. P22694+P31323. PKA-R2B holoenzyme dissociation, Cy5-IP20 fluorescence polarization; R2B truncated from residue 108, S112A mutant; 0% DMSO only, 100% 113 µM cGMP;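 active = activation above a cutoff set at the mean over all compounds plus 3 SD, cut at about 18% in these data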;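 note: higher means more holoenzyme dissociation and a rise in polarization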
# SIRT5 inh – inhibitors of human sirtuin-5 desuccinylase; AID 652115; Q9NXA8; actives 1.1% (n = 330,000); Purified SirT5, succinyl-peptide AMC, trypsin-coupled fluorescence; inhibition, % at 15 µM; in the data active = inhibition above about 15%
# Target sequence (Q9NXA8 whole entry, looked up): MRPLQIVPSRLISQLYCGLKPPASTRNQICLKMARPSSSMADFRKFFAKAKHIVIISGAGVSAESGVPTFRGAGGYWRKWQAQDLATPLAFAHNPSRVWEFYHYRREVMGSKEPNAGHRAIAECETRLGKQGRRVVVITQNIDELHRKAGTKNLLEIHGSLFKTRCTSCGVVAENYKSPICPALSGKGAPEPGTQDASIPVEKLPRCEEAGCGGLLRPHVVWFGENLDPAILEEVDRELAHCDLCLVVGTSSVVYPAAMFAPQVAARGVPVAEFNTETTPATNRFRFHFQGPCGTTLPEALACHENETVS
# PKA-R1A activ – PKA-R1A complex activation. P00514+P68181. PKA-R1A dissociation, Cy5-IP20 fluorescence polarization; scaled: DMSO 0%, 113 µM cGMP 100%. activation, % at 11.4 µM. actives 0.083% (n = 340,000). AID 504707;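 active = percent activation above the mean of all tested compounds plus 3 SD, cut at about 19% in these data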;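 note: higher means more PKAc released from R1A so a rise in polarization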
# CRFR2-BP antag – CRF-BP/CRF-R2 complex antagonism. HEK293 CRF-R2/CRF-BP, CRF-induced calcium fluorescence. AID 588475. inhibition, % at 11.8 µM. actives 0.59% (n = 350,000);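 active = inhibition of the ligand-induced calcium signal above about 50% at the single tested concentration, limit read from the data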
# Starred values were filed as active, the others as inactive; . = no result given; ! = a repeat was not active.
SMILES,S100A4 MyoIIA,PKA-R2B activ,SIRT5 inh,PKA-R1A activ,CRFR2-BP antag
CN(C)CC(=O)N[C@@H]1CC[C@@H](CCNC(=O)Nc2ccc(C(F)(F)F)cc2)O[C@@H]1CO,-29,.,17*,.,.
CCOC(=O)c1c(C)[nH]c(C)c1S(=O)(=O)NCC1CCN(Cc2cccc(Cl)c2)CC1,5,5,16*,-1,-5
C[C@@H]1CN([C@H](C)CO)C(=O)c2ccccc2-c2ccccc2CO[C@H]1CN(C)C(=O)Nc1ccccc1C(F)(F)F,3,.,.,.,.
O=[N+]([O-])c1ccc(N=Nc2c(Cl)cc(O)cc2Cl)cc1,2,1,2,-7,41
O=C(O)c1ccc(-n2cccc2/C=C2/SC(=O)N(CC(=O)N3CCCC3)C2=O)cc1,0,4,19*,-15,19
CC(C)(CNC(=O)Cc1ccc(Cl)cc1Cl)N1CCCCC1,-35,-11,-2,-9,-4
C[C@H](CO)N1C[C@H](C)[C@H](CN(C)Cc2ccncc2)Oc2c(NC(=O)C3CC3)cccc2C1=O,126*,.,2,.,.
CCCC(=O)Nc1ccc2c(c1)OC[C@H](C)N(Cc1cccc(F)c1)C[C@H](C)[C@@H](OC)CN(C)C2=O,-17,.,1,.,.
CC1CCCCC12NC(=O)N(CC(=O)Nc1ccc(Cl)c(S(=O)(=O)N3CCOCC3)c1)C2=O (stereo not drawn),-2,4,0,-6,-10
Cc1ccccc1S(=O)(=O)N1C[C@@H](O)COC[C@@H]2O[C@@H](CC(=O)N3CCN(C)CC3)CC[C@H]21,-3,.,4,.,.
C[C@H](CO)N1C[C@H](C)[C@@H](CN(C)Cc2ccc(C(F)(F)F)cc2)OCCCC[C@H](C)Oc2ccc(NS(=O)(=O)c3ccc(Cl)cc3)cc2C1=O,-11,.,19*,.,.
Cc1ccc2c(CC(=O)NCC(=O)Nc3c(C)cccc3C)coc2c1,-3,-6,-2,-16,50*
COc1cccc(NC(=S)NC(=O)/C=C/c2ccco2)c1,-3,2,1,-14,-5
COc1ccc(C(=O)Nc2ccc(C3CC3(Cl)Cl)cc2)cc1 (stereo not drawn),-20,4,-1,-2,75*
CC1=C(C)C(=O)C(N2CCOCC2)=CC1=O,-9,-3,1,0,13
O=C(CCN1C(=O)C2C3C=CC(C4CC34)C2C1=O)OCC(=O)c1ccccc1 (stereo not drawn),-1,3,5,-2,-16
O=C(Nc1ccc(Cl)c(Cl)c1)N[C@H]1CC[C@@H](CCn2cc(C3CC3)nn2)O[C@@H]1CO,2,.,-1,.,.
COc1ccccc1-c1cn(CC[C@@H]2CC[C@H](NC(=O)NC(C)C)[C@@H](CO)O2)nn1,3,.,-1,.,.
Cc1cccc(NC(=S)NCCN2CCOCC2)c1,21,-6,3,-6,8
Oc1c(C=C2N=c3ccccc3=N2)sc(=S)n1-c1ccccc1,-12,-12,-7,-10,-2
COc1ccc(NC(=S)N2CCC(N(C)CCN3CCOCC3)CC2)cc1Cl,.,1,.,-3,52*
CC(C)C(=O)N=c1sc2cc(F)cc(F)c2n1C,-2,3,17*,-3,13
Cc1ccc(/C=C2\C(=O)ON=C2c2ccccc2)o1,-14,.,15*,.,-8
COC(=O)/C=C/c1sc2nc(C)cc(C)c2c1N=CN(C)C,4,.,32*,.,-1
C[C@H](NC(=O)C[C@H]1C[C@@H]2c3cc(NC(=O)C4CCC4)ccc3O[C@@H]2[C@H](CO)O1)c1ccccc1,-5,.,-1,.,.
SMILES,S100A4 MyoIIA,PKA-R2B activ,SIRT5 inh,PKA-R1A activ,CRFR2-BP antag
O=C(NC1CCC1)[C@@H]1[C@@H](CO)[C@@H]2Cn3c(cccc3=O)[C@@H]2N1CC1CCOCC1,10,.,-6,.,.
C[C@H]1CN([C@@H](C)CO)C(=O)Cc2cc(NC(=O)CCCCCC(=O)Nc3ccccc3N)ccc2O[C@@H]1CN(C)Cc1ccc(Oc2ccccc2)cc1,-5,.,29*,.,.
COc1ccc(CN(C)C[C@H]2Oc3ccc(NS(=O)(=O)c4ccccc4)cc3C(=O)N([C@@H](C)CO)C[C@@H]2C)cc1,1,.,1,.,.
COc1ccc(-c2cc(C(=O)NC3CCCC3)c3ccccc3n2)cc1OC,1,4,-2,-3,97*
Cc1nc(S/C(=C\c2ccc(-c3ccc(C(=O)O)c(Cl)c3)o2)C(=O)O)n[nH]1,-6,12,28*,5,11
COc1ccc(OC)c(CN2CCN(S(=O)(=O)c3ccc(NC(C)=O)cc3)CC2)c1,-1,0,-3,6,53*
N=C1/C(=C\c2ccc(Br)o2)C(=O)N=C2SC(CC(=O)N3CCCCC3)=NN12,-3,-5,21*,-3,-4
CN1C(=O)c2cc(NC(=O)c3cccs3)ccc2OC[C@H]2O[C@H](CC(=O)N3CCOCC3)CC[C@H]21,8,.,2,.,.
Cn1cc(SCC(=O)NC2CCCC2)c2ccccc21,87*,-2,-1,6,-8
CCOc1ccc(/C=C2\SC(=S)N(NS(=O)(=O)c3ccc(C)cc3)C2=O)cc1OC,0,-10,3,0,51*
CCC(=O)N1CC(=O)N2[C@H](CO)[C@H](c3ccc(C#CCC(C)C)cc3)[C@H]2C1,-5,.,-4,.,.
C/C(=C\c1ccccc1)CN1CCC(C(=O)N2CCC(C)CC2)CC1,.,-8,.,-5,0
COc1ccc2cc(C#N)c(N3CCOCC3)nc2c1,2,-1,9,1,10
COc1ccc(C(=O)OCCN2CCCCC2)cc1,20,3,25*,-4,27
CN(C(=O)CCc1nnc(CCCCc2ccccc2)o1)C1CCOCC1,-16,-6,-1,-16,12
O=S(=O)(c1ccc(F)cc1)c1nc(-c2ccco2)oc1Nc1ccccc1,-2,-1,112*,-9,-12
CCCNC(=O)Nc1ccc2c(c1)OC[C@H](C)N(Cc1ccncc1)C[C@H](C)[C@H](OC)CN(C)C2=O,-45,.,0,.,.
Cc1ccc(N=Nc2c(N)[nH]n3c(=O)cc(-c4ccccc4)nc23)cc1,.,-7,.,1,59*
O=C(O)c1ccc(Nc2nc(-c3ccc([N+](=O)[O-])cc3)nc3ccccc23)cc1,-1,7,24*,-4,16
CC(NC(=O)c1ccco1)c1nc(-c2ccccc2)no1 (stereo not drawn),10,3,-2,1,11
COc1ccc(CN2CC(=O)N(c3cccc(Cl)c3)C2=S)cc1OC,-6,4,0,9,90*
C[C@@H]1CN([C@@H](C)CO)C(=O)Cc2cc(NC(=O)CCCCCC(=O)Nc3ccccc3N)ccc2O[C@@H]1CN(C)Cc1ccc(Oc2ccccc2)cc1,-1,.,26*,.,.
O=C(Nc1ccc(S(=O)(=O)N2CCOCC2)cc1)c1ccc(Cl)c([N+](=O)[O-])c1,-2,10,-4,1,56*
CSc1c(C#N)sc(=S)n1-c1ccc(C)cc1,-3,1,-2,1,56*

# Screening data as filed in PubChem BioAssay.
